Experimental data published in ChEMBL document CHEMBL1149457, “Effects of amino acid chirality and the chemical linker on the cell permeation characteristics of cyclic prodrugs of opioid peptides” (J Med Chem, 2006).

Columns and labels:
Format in all cases: ADME, cell-based
Conditions in all cases: human
Caco-2 [1] = assay: Ratio of permeability from basolateral to apical over apical to basolateral side of the Caco-2 cell membrane in presence of 10 uM GF 120918
Method in brief: (§1)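 Caco-2 monolayers (passages 30-39) were grown 21-28 days on polyester Transwell membranes, with batch integrity checked by [14C]-mannitol flux. Bidirectional transport (n = 3) was run at 37 °C with shaking, using peptide at 20 µM final in HBSS pH 7.4 with 0.4% DMSO and inhibitor in HBSS. Sampling continued up to 160 min, with LC-MS-MS quantitation. Papp BL-to-AP/AP-to-BL ratio.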

Caco-2 [2] = assay: Ratio of permeability from basolateral to apical over apical to basolateral side of the Caco-2 cell membrane in presence of 20 uM cyclosporin A; method in brief: as §1
Caco-2 [3] = assay: Ratio of permeability from basolateral to apical over apical to basolateral side of the Caco-2 cell membrane in presence of 50 uM MK 571; method in brief: as §1
Caco-2 [4] = assay: Ratio of permeability from basolateral to apical over apical to basolateral side of the Caco-2 cell membrane in presence of 2 uM GF 120918; method in brief: as §1

CC(C)C[C@@H]1NC(=O)[C@H](Cc2ccccc2)NC(=O)CNC(=O)[C@H](C)NC(=O)[C@H](Cc2ccc(O)cc2)NC(=O)/C=C\c2ccccc2OCOC1=O
Ratio (Caco-2 [1]): 1.9 | Ratio (Caco-2 [2]): 12

CC(=O)N[C@@H](Cc1ccc(O)cc1)C(=O)N[C@@H](C)C(=O)NCC(=O)N[C@@H](Cc1ccccc1)C(=O)N[C@H](CC(C)C)C(N)=O
Ratio (Caco-2 [1]): 1 | Ratio (Caco-2 [3]): 3.8 | Ratio (Caco-2 [2]): 1.2

CC(=O)N[C@@H](Cc1ccc(O)cc1)C(=O)N[C@H](C)C(=O)NCC(=O)N[C@@H](Cc1ccccc1)C(=O)N[C@@H](CC(C)C)C(N)=O
Ratio (Caco-2 [1]): 1.1 | Ratio (Caco-2 [3]): 1.1 | Ratio (Caco-2 [2]): 2.4

CC(C)C[C@H]1NC(=O)[C@H](Cc2ccccc2)NC(=O)CNC(=O)[C@H](C)NC(=O)[C@H](Cc2ccc(O)cc2)NC(=O)/C=C\c2ccccc2OCOC1=O
Ratio (Caco-2 [4]): 5.4 | Ratio (Caco-2 [1]): 2.1 | Ratio (Caco-2 [2]): 6.1

CC(C)C[C@H]1NC(=O)[C@H](Cc2ccccc2)NC(=O)CNC(=O)[C@@H](C)NC(=O)[C@H](Cc2ccc(O)cc2)NC(=O)/C=C\c2ccccc2OCOC1=O
Ratio (Caco-2 [4]): 13 | Ratio (Caco-2 [1]): 2.8 | Ratio (Caco-2 [3]): 4.9

CC(C)C[C@@H]1NC(=O)[C@H](Cc2ccccc2)NC(=O)CNC(=O)[C@@H](C)NC(=O)[C@H](Cc2ccc(O)cc2)NC(=O)/C=C\c2ccccc2OCOC1=O
Ratio (Caco-2 [4]): 5 | Ratio (Caco-2 [1]): 2.3 | Ratio (Caco-2 [3]): 2.8 | Ratio (Caco-2 [2]): 14
